The record followed here is ChEMBL document CHEMBL4619811, “Systematic Investigation of the Permeability of Androgen Receptor PROTACs” (ACS Med Chem Lett, 2020).

One may read the Papp as a coefficient for how fast a substance crosses the barrier. What is called Papp B→A is the apparent permeability from the basolateral to the apical side of a cell layer. By efflux ratio is commonly meant the permeability from basolateral to apical divided by that in the opposite direction, in the common usage. For orientation: Papp A→B means how fast a substance crosses the layer from the apical side. What is called DC50 is the midpoint of the concentration-degradation curve.

Structures are written as SMILES. Active and inactive are the calls of the source. The rule behind the calls is not given here. Some results are limits rather than exact numbers.

One series concerns the target Albumin (Homo sapiens, UniProt P02768). Put plainly: Binding affinity to HSA assessed as free fraction by HPLC analysis. It counts as ADME. The following applies: isolated protein.
The nature of series [1]: Chromatographic hydrophobicity index, log D of the compound at pH 7.4 by HPLC analysis. The format is physicochemical. The following applies: buffer.
Series [2] is described as follows: Apparent permeability in pH 7.4 ammonium acetate buffer incubated for 5 hrs by PAMPA. It counts as ADME. In a few lines: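 Passive permeability by PAMPA, reported as Papp in 10–6 cm s–1. Values under the limit of quantification were flagged as BLQ. Compound recovery in the assay was also determined.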
In general terms: The PAMPA barrier holds no transporters, so it reflects passive diffusion.

Series [3] in a line: Apparent permeability from basolateral to apical side in human Caco2 cells at 10 uM incubated for 120 mins. It counts as ADME, cell-based. The settings on record: Caco-2. A digest of the protocol:
(§1)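 Polarized Caco-2 cell monolayer, permeability measured in both directions (apical to basolateral and basolateral to apical), reported as Papp in 10–6 cm s–1. Efflux ratio taken as the ratio of the directional permeabilities. Compound recovery also determined.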
On the technique in general: Caco-2 monolayers are a common model of the intestinal barrier.

The nature of series [4]: Efflux ratio of apparent permeability across basolateral to apical membrane over apical to basolateral membrane in human Caco2 cells at 10 uM incubated for 120 mins. It counts as ADME, cell-based. The following applies: Caco-2. In a few lines: as §1
Series [5] is described as follows: Apparent permeability from apical to basolateral side in human Caco2 cells at 10 uM incubated for 120 mins. It counts as ADME, cell-based. The settings on record: Caco-2. A digest of the protocol: as §1
The target of series [6] is T1, von Hippel-Lindau disease tumor suppressor/Androgen receptor (Homo sapiens, UniProt P10275+P40337). Put plainly: Protac activity at VHL/androgen receptor in human LNCaP cells assessed as induction of androgen receptor protein degradation incubated for 6 hrs by Western blot analysis relative to control. The format is cell-based. A digest of the protocol: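 LNCaP cells (androgen-dependent human prostate adenocarcinoma) were exposed to a concentration series of PROTAC. AR protein levels were normalized and plotted against PROTAC concentration. DCMAX is the percentage of AR cleared, and DC50 is the concentration clearing half of DCMAX. Data come from at least 5 independent experiments run in triplicate, with ANOVA (Dunnett's) for significance.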
Target sequence in this assay (P10275 whole entry, looked up): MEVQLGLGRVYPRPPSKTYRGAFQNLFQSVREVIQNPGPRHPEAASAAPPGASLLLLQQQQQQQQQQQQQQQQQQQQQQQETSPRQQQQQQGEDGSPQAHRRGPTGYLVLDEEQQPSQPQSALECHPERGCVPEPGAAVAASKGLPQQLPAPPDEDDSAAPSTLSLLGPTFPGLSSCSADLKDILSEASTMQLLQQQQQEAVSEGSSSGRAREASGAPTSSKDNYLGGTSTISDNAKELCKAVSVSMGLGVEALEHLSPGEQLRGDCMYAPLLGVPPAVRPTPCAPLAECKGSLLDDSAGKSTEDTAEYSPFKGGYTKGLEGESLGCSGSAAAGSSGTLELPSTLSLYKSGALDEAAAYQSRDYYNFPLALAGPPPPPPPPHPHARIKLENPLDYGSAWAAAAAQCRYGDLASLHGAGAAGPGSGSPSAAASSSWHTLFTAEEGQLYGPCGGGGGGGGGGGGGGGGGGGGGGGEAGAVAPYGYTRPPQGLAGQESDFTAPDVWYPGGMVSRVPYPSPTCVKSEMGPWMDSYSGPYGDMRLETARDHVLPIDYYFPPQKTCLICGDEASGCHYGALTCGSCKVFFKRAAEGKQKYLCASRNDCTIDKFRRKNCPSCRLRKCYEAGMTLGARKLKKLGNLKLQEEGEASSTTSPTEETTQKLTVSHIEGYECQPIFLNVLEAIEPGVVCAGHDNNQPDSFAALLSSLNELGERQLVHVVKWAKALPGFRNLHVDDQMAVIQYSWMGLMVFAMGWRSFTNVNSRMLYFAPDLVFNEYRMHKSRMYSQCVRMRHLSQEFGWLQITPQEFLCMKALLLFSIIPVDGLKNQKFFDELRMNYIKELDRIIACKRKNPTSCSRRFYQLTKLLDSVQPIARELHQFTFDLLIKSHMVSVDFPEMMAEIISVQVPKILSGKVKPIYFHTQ
Target sequence in this assay (P40337 whole entry, looked up): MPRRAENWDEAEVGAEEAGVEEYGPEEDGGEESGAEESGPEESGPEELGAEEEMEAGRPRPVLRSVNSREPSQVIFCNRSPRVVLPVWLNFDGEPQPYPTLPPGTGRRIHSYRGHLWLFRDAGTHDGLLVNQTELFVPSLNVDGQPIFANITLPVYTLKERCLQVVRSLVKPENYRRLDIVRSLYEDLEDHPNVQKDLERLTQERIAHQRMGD

Series [7] addresses T1, von Hippel-Lindau disease tumor suppressor/Androgen receptor. Put plainly: Protac activity at VHL/androgen receptor in human LNCaP cells assessed as induction of androgen receptor protein degradation incubated for 6 hrs by Western blot analysis. It counts as cell-based. In a few lines: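 Androgen-dependent LNCaP prostate adenocarcinoma cells treated across a concentration range, then AR protein levels normalized and plotted against concentration. DCMAX is the percentage of AR cleared; DC50 is the concentration giving half of DCMAX. At least 5 independent experiments, each in triplicate. Significance by ANOVA with Dunnett's test.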
On the technique in general: A western blot detects proteins with antibodies after separation by electrophoresis.

Series [8] has the same target. Put plainly: Protac activity at VHL/androgen receptor in human LNCaP cells assessed as induction of androgen receptor protein degradation at 1 uM incubated for 6 hrs by Western blot analysis relative to control. The format is cell-based.
Target sequence in this assay (P10275 whole entry, looked up): as the sequence (P10275 whole entry, looked up) above
Target sequence in this assay (P40337 whole entry, looked up): as the sequence (P40337 whole entry, looked up) above

Chain of Albumin (P02768 whole entry): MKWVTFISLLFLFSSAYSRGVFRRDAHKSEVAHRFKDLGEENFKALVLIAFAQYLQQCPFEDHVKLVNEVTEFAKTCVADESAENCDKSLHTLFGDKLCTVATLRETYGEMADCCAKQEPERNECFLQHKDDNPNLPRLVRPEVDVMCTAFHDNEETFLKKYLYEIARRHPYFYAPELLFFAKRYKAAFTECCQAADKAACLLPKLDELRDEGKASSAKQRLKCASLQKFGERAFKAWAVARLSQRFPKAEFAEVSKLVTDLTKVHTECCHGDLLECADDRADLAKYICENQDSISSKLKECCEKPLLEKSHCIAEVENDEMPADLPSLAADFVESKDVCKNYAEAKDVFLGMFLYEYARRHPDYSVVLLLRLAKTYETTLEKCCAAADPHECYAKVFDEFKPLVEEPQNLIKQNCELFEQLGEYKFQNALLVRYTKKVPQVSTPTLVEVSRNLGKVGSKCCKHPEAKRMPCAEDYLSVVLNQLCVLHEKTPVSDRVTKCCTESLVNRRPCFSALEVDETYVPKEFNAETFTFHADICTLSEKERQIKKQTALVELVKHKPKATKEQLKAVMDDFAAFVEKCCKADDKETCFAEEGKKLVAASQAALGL

Turning to `Cc1ncsc1-c1ccc(CNC(=O)[C@@H]2C[C@@H](O)CN2C(=O)[C@@H](NC(=O)CCOCCOCCOc2ccc(C(=O)N[C@H]3C(C)(C)[C@H](Oc4ccc(C#N)c(C(F)(F)F)c4)C3(C)C)cc2)C(C)(C)C)cc1`, the Activity at Albumin was 8%. Moreover, the CHI in series [1] was found to be 5.8. Further, the Papp at 5 h in series [2] is less than 1 ×10⁻⁶ cm/s.

Turning to `Cc1ncsc1-c1ccc(CNC(=O)[C@@H]2C[C@@H](O)CN2C(=O)[C@@H](NC(=O)COCCCOCCCCOc2ccc(N3C(=S)N(c4ccc(C#N)c(C(F)(F)F)c4)C(=O)C3(C)C)cc2)C(C)(C)C)cc1`, on Albumin, the Activity was 10%. The CHI in series [1] is given as 6. Further, the Papp B→A at 2 h, 10 µM in series [3] stood at 1.4 ×10⁻⁶ cm/s. The efflux ratio at 2 h, 10 µM in [4] is more than 0.5. In series [5], the Papp A→B at 2 h, 10 µM was less than 27 ×10⁻⁶ cm/s. In addition, the Papp at 5 h in series [2] was less than 1 ×10⁻⁶ cm/s.

As to `CN1C(=O)N(c2ccc(C#N)c(C(F)(F)F)c2)C(=O)C1(C)c1ccc(O)cc1` (stereo not drawn), the Activity on Albumin is more than 5%. In [1], this compound displayed a CHI of 4.4. The Papp at 5 h in series [2] is 8.3 ×10⁻⁶ cm/s.

`CC1(C)C(=O)N(c2ccc(C#N)c(C(F)(F)F)c2)C(=S)N1c1ccc(OCCOCCOCCOCCOc2cccc3c2CN([C@H]2CCC(=O)NC2=O)C3=O)cc1`: the %max in [6] was found to be 33%. In addition, the DC50 in series [7] stood at 10 nM.

Regarding `Cc1ncsc1-c1ccc(CNC(=O)[C@@H]2C[C@@H](O)CN2C(=O)[C@@H](NC(=O)COCCCOCC(F)(F)C(F)(F)COc2ccc(N3C(=S)N(c4ccc(C#N)c(C(F)(F)F)c4)C(=O)C3(C)C)cc2)C(C)(C)C)cc1`, the Activity at Albumin worked out at 7%. The CHI in [1] was 6.1. Besides, the Papp B→A at 2 h, 10 µM in series [3] stood at 0.33 ×10⁻⁶ cm/s. Moreover, the efflux ratio at 2 h, 10 µM in series [4] was more than 3. Further, the Papp A→B at 2 h, 10 µM in series [5] amounted to 0.33 ×10⁻⁶ cm/s. In addition, the Papp at 5 h in series [2] is less than 1 ×10⁻⁶ cm/s.

`Cc1ncsc1-c1ccc(CNC(=O)[C@@H]2C[C@@H](O)CN2C(=O)[C@@H](NC(=O)COCCCOc2ccc(-c3ccc(N4C(=S)N(c5ccc(C#N)c(C(F)(F)F)c5)C(=O)C4(C)C)cc3)cc2)C(C)(C)C)cc1`: the Activity at Albumin is reported as 7%. The compound further yielded a CHI in [1] of 6.2. Further, the Papp at 5 h in [2] was less than 1 ×10⁻⁶ cm/s.

Turning to `Cc1ncsc1-c1ccc(CNC(=O)[C@@H]2C[C@@H](O)CN2C(=O)[C@@H](NC(=O)COCCCCCOc2ccc(C(=O)N[C@H]3C(C)(C)[C@H](Oc4ccc(C#N)c(C(F)(F)F)c4)C3(C)C)cc2)C(C)(C)C)cc1`, the Activity on Albumin came to 7%. Moreover, the CHI in series [1] came to 6.7. Further, in [2], the Papp at 5 h was less than 1 ×10⁻⁶ cm/s.

`CC(O)(COc1ccc(OCCOCCOCCOCCOc2cccc3c2C(=O)N(C2CCC(=O)NC2=O)C3=O)cc1)C(=O)Nc1ccc(C#N)c(C(F)(F)F)c1` (stereo not drawn): the Papp at 5 h in [2] was found to be 0.3 ×10⁻⁶ cm/s.

As to `Cc1ncsc1-c1ccc(CNC(=O)[C@@H]2C[C@@H](O)CN2C(=O)[C@@H](NC(=O)COCC(F)(F)COc2ccc(-c3ccc(N4C(=S)N(c5ccc(C#N)c(C(F)(F)F)c5)C(=O)C4(C)C)cc3)cc2)C(C)(C)C)cc1`, the Activity at Albumin was found to be 6%. Further, in series [1], the CHI came out at 6.1. Also, in series [2], the Papp at 5 h is less than 1 ×10⁻⁶ cm/s.

Consider `Cc1ncsc1-c1ccc(CNC(=O)[C@@H]2C[C@@H](O)CN2C(=O)[C@@H](NC(=O)COCCCOCCCCCOc2ccc(N3C(=S)N(c4ccc(C#N)c(C(F)(F)F)c4)C(=O)C3(C)C)cc2)C(C)(C)C)cc1`, for which, at Albumin, the Activity was 9%. In series [1], this compound displayed a CHI of 6.3. In addition, the apparent permeability from basolateral to apical (Papp B→A) at 2 h, 10 µM in series [3] was 0.24 ×10⁻⁶ cm/s. In addition, the efflux ratio at 2 h, 10 µM in series [4] was 0.7. Further, in series [5], the apical-to-basolateral permeability (Papp A→B) at 2 h, 10 µM was 0.35 ×10⁻⁶ cm/s. Moreover, in series [2], the Papp at 5 h was less than 1 ×10⁻⁶ cm/s.

Take `Cc1ncsc1-c1ccc(CNC(=O)[C@@H]2C[C@@H](O)CN2C(=O)[C@@H](NC(=O)COCC(F)(F)C(F)(F)C(F)(F)COCCCOc2ccc(N3C(=S)N(c4ccc(C#N)c(C(F)(F)F)c4)C(=O)C3(C)C)cc2)C(C)(C)C)cc1`: on Albumin, the Activity came to 7%. In series [1], this compound returned a CHI of 6.3. Also, the Papp B→A at 2 h, 10 µM in series [3] was less than 0.79 ×10⁻⁶ cm/s. Moreover, the efflux ratio at 2 h, 10 µM in series [4] was less than 3. In [5], the Papp A→B at 2 h, 10 µM amounted to 0.26 ×10⁻⁶ cm/s. Besides, in series [2], the Papp at 5 h was less than 1 ×10⁻⁶ cm/s.

As to `O=C1CCC(N2C(=O)c3cccc(O)c3C2=O)C(=O)N1` (stereo not drawn), the figures for the Activity (at Albumin; in series [8]) were more than 5% and 23%, respectively. The compound further displayed a CHI in [1] of 0.4. In addition, the Papp at 5 h in [2] was 2 ×10⁻⁶ cm/s.

For the compound `Cc1ncsc1-c1ccc(CNC(=O)[C@@H]2C[C@@H](O)CN2C(=O)[C@@H](NC(=O)CCOCCOCCOCCOc2ccc(N3C(=S)N(c4ccc(C#N)c(C(F)(F)F)c4)C(=O)C3(C)C)cc2)C(C)(C)C)cc1`, the Activity on Albumin is recorded as 11%. In addition, the CHI in [1] amounted to 5.1. In series [3], the Papp B→A at 2 h, 10 µM worked out at 2.6 ×10⁻⁶ cm/s. The efflux ratio at 2 h, 10 µM in series [4] is more than 12. In [5], the Papp A→B at 2 h, 10 µM is less than 0.69 ×10⁻⁶ cm/s. Besides, in series [2], the Papp at 5 h was less than 1 ×10⁻⁶ cm/s.

Regarding `CC1(C)C(=O)N(c2ccc(C#N)c(C(F)(F)F)c2)C(=S)N1c1ccc(OCCOCCOCCOCCOC23CC4CC(CC(C4)C2)C3)cc1`, the basolateral-to-apical permeability (Papp B→A) at 2 h, 10 µM in [3] is 0.22 ×10⁻⁶ cm/s. Besides, in [4], the efflux ratio at 2 h, 10 µM was 1.5. In addition, the Papp A→B at 2 h, 10 µM in series [5] is 0.15 ×10⁻⁶ cm/s. Moreover, in series [2], the Papp at 5 h was less than 1 ×10⁻⁶ cm/s.

For `N#Cc1ccc(N2CCC[C@@H]2C(O)CO)cc1C(F)(F)F` (stereo partly drawn), at Albumin, the Activity is recorded as more than 5%. The Papp at 5 h in series [2] was determined as 13.3 ×10⁻⁶ cm/s.

As to `N#Cc1ccc(N2CCC[C@@H]2C(O)COCCOCCOCCOCCOC23CC4CC(CC(C4)C2)C3)cc1C(F)(F)F` (stereo partly drawn), in series [2], the apparent permeability (Papp) at 5 h is 2.3 ×10⁻⁶ cm/s.

As to `CC1(C)C(=O)N(c2ccc(C#N)c(C(F)(F)F)c2)C(=S)N1c1ccc(OCCOCCOCCOCCOc2cccc3c2C(=O)N(C2CCC(=O)NC2=O)C3=O)cc1` (stereo not drawn), the Papp B→A at 2 h, 10 µM in series [3] was 14.1 ×10⁻⁶ cm/s. For the same compound, the outcome in [7] was inactive. Moreover, the efflux ratio at 2 h, 10 µM in series [4] was found to be 8.4. The Papp A→B at 2 h, 10 µM in [5] amounted to 1.7 ×10⁻⁶ cm/s. Moreover, in series [2], the Papp at 5 h was less than 1 ×10⁻⁶ cm/s.

Regarding `CC(O)(COc1ccc(OCCOCCOCCOCCOc2cccc3c2CN([C@H]2CCC(=O)NC2=O)C3=O)cc1)C(=O)Nc1ccc(C#N)c(C(F)(F)F)c1` (stereo partly drawn), in series [2], the Papp at 5 h is 0.4 ×10⁻⁶ cm/s.

For the compound `OC12CC3CC(CC(C3)C1)C2`, the Activity on Albumin is more than 5%; in series [8], 18%. The compound also had a CHI in [1] of 7.9.

Turning to `CC(O)(COc1ccc(O)cc1)C(=O)Nc1ccc(C#N)c(C(F)(F)F)c1` (stereo not drawn), the Activity is more than 5% on Albumin and 23% in series [8]. Further, in series [1], the CHI was found to be 4. The Papp at 5 h in series [2] is 1.4 ×10⁻⁶ cm/s.

As for `CN1C(=O)N(c2ccc(C#N)c(C(F)(F)F)c2)C(=O)C1(C)c1ccc(OCCOCCOCCOCCOc2cccc3c2CN([C@H]2CCC(=O)NC2=O)C3=O)cc1` (stereo partly drawn), in series [2], the Papp at 5 h turned out to be 0.3 ×10⁻⁶ cm/s.

For `CC1(C)C(=O)N(c2ccc(C#N)c(C(F)(F)F)c2)C(=S)N1c1ccc(O)cc1`, the Activity at Albumin is given as more than 5%. Also, in series [1], the CHI was 5. For the same compound, the Papp at 5 h in [2] stood at 4.6 ×10⁻⁶ cm/s.

Turning to `O=C1CC[C@H](N2Cc3c(O)cccc3C2=O)C(=O)N1`, the Activity on Albumin is on record as more than 5%. In [1], this compound displayed a CHI of 0.2.
